Published values pooled from the literature.
Compare with care: the assays were run in different laboratories.
Target: Tyrosine-protein kinase BTK (BTK, Homo sapiens, UniProt Q06187)

`C[C@@H]1CCN(c2nccc(-c3cnn4ncccc34)n2)C1` gave a remaining binding of 90% (binding; 1 µM).
With `Cc1ccc(-n2nc(C(C)(C)C)cc2NC(=O)Nc2ccc(-n3c(N)c(C(N)=O)c4nc5ccccc5nc43)cc2)cc1` the remaining binding was 0.95% (cell-free assay; competition with immobilised ligand; 1 µM).
With `CC(=O)Nc1c(C(C)=O)c(=O)n(C)c2nc(-c3ccc(Cl)cc3Cl)c(-c3ccc(Cl)cc3)cc12` the remaining binding was 88% (cell-free assay; competition with immobilised ligand; 1 µM).
With `C[C@@H]1CN(c2ccc3ncc(-c4ccc5[nH]nc(C6CC6)c5c4)n3n2)C[C@H](C)O1` the remaining binding was 67% (binding; competition with immobilised ligand; 50 nM).
`Cc1cnc(Nc2ccc(C(=O)N3CCC(N4CCCC4)CC3)cc2)nc1-c1cc2ccccc2s1` has a remaining binding of 54% (binding; competition with immobilised ligand; 1 µM).
`CN(c1nccc(-c2cnn3ncccc23)n1)C1CC1` has a remaining binding of 100% (binding; 1 µM).
For `N#Cc1ccc(Nc2ccc3[nH]c(=O)[nH]c3c2)c(Cl)c1`, the remaining binding was 100% (cell-free assay; competition with immobilised ligand; 1 µM).
With `c1cnn2ncc(-c3ccnc(N4CCC45COC5)n3)c2c1` the remaining binding was 89% (binding; 1 µM).
With `COc1cnc(Nc2cccc(S(N)(=O)=O)c2)nc1N1CCN(c2ccccc2)CC1` the remaining binding was 80% (binding; competition with immobilised ligand; 1 µM).
`F[C@@H]1CCN(c2nccc(-c3cnn4ncccc34)n2)C1` gave a remaining binding of 100% (binding; 1 µM).
`O=C(O)[C@@H]1[C@@H](Cn2nnc3ccccc3c2=O)CC[C@H]1C(=O)c1ccc(OCCC2CCOCC2)cc1` has a remaining binding of 100% (cell-free assay; competition with immobilised ligand; 1 µM).
`CN(C)c1ncc(F)c(-c2cnn3ncccc23)n1` gave a remaining binding of 75% (binding; 1 µM).
The remaining binding of `c1cncc(-c2cccc(Nc3nccc(NC4CCCCC4)n3)c2)c1` is reported as 36% (binding; competition with immobilised ligand; 10 µM).
The remaining binding of `CC(C)(C)c1ccc(-c2nc(CBr)nn2-c2cccc(O)c2)cc1` is reported as 83% (cell-free assay; competition with immobilised ligand; 10 µM).
`CN(C)c1nccc(-c2cnc3ncccn23)n1` gave a remaining binding of 68% (binding; 1 µM).
`N#Cc1ccccc1CSc1nnc2c(n1)[nH]c1ccccc12` gave a remaining binding of 100% (binding; competition with immobilised ligand; 10 µM).
`O=C(Nc1cccnn1)N1CCC(=Cc2cccc(Oc3ccc(C(F)(F)F)cn3)c2)CC1` gave a remaining binding of 100% (cell-free assay; competition with immobilised ligand; 1 µM).
The remaining binding of `O=C(NCCCN1CCOCC1)c1ccc(Nc2nccc(-c3cc4ccccc4s3)n2)cc1` is reported as 77% (binding; competition with immobilised ligand; 1 µM).
`O=C1CCc2cc(Nc3cc(OC4CCOCC4)c([N+](=O)[O-])cc3Cl)ccc2N1` gave a remaining binding of 100% (cell-free assay; competition with immobilised ligand; 1 µM).
`O=C(NCC1CCOCC1)c1n[nH]cc1NC(=O)c1c(F)cccc1F` has a remaining binding of 91% (binding; competition with immobilised ligand; 1 µM).
For `O=C(Nc1cccnn1)N1CC(C/C=C/c2cncc(Oc3ccc(C(F)(F)F)cn3)n2)C1`, the remaining binding was 59% (cell-free assay; competition with immobilised ligand; 1 µM).
`CN(C)c1nccc(-c2cnn3ncccc23)n1` gave a remaining binding of 85% (binding; 1 µM).
`CS(=O)(=O)N1CCCC(NC(=O)[C@H](CCC2CCCCC2)NC(=O)c2ccc(CNc3ncnc4c3nnn4-c3ccccc3)cc2)C1` (stereo partly drawn) gave a remaining binding of 100% (cell-free assay; competition with immobilised ligand; 0.1 µM).
`O=C(c1ccc(Nc2ncc(Cl)c(-c3cc4ccccc4s3)n2)cc1)N1CCC(N2CCCC2)CC1` has a remaining binding of 63% (binding; competition with immobilised ligand; 1 µM).
